Measurements as given in ChEMBL document CHEMBL3425481, “Design, synthesis and anticancer activity of matrine-1H-1,2,3-triazole-chalcone conjugates” (Bioorg Med Chem Lett, 2015).
Calls of active or inactive are those of the source. No cut-off for these calls is given here.

Tests used:
[1] = system: HeLa; assay: Antiproliferative activity against human HeLa cells assessed as inhibition of cell proliferation incubated for 48 hrs by CCK8 assay; assay type: functional, cell-based
Summary of the method: (§1)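 Human A549 lung, Hela cervical, Bel-7402 hepatocellular and MCF-7 breast cancer cells, plus mouse embryo fibroblast NIH3T3, tested for anti-proliferative activity by CCK-8 assay. For the matrine combination tests, the chalcone and matrine were used at a 1:1 molar ratio; values given as IC50.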

[2] = Antiproliferative activity against mouse NIH/3T3 cells assessed as inhibition of cell proliferation incubated for 48 hrs by CCK8 assay; assay type: cell-based; settings: NIH3T3, 48 h; summary of the method: as §1
[3] = system: A549; assay: Antiproliferative activity against human A549 cells assessed as inhibition of cell proliferation incubated for 48 hrs by CCK8 assay; assay type: functional, cell-based; settings: A549, 48 h; summary of the method: as §1
[4] = system: MCF7; assay: Antiproliferative activity against human MCF7 cells assessed as inhibition of cell proliferation incubated for 48 hrs by CCK8 assay; assay type: functional, cell-based; settings: MCF7, 48 h; summary of the method: as §1
[5] = Antiproliferative activity against human Bel7402 cells assessed as inhibition of cell proliferation incubated for 48 hrs by CCK8 assay; assay type: functional, cell-based; settings: Bel-7402, 48 h; summary of the method: as §1
[6] = system: A549; assay: Antitumor activity against human A549 cells xenografted in Balb/ca-nu mouse assessed as tumor growth inhibition at 5 mg/kg, iv dosed every 3 days for total of 7 dosing rounds measured on day 16 after treatment; assay type: functional; settings: read-out: TGI
Summary of the method: (§2)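 A549 xenograft in mice, dosed by tail vein injection every 3 days; vehicle saline plus 0.2% Tween 80. n = 8 per treatment group, 6 in the vehicle group. Mean ± SE.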

[7] = system: A549; assay: Antitumor activity against human A549 cells xenografted in Balb/ca-nu mouse assessed as tumor growth inhibition at 5 mg/kg, iv dosed every 3 days for total of 7 dosing rounds measured on day 10 after treatment; assay type: functional; settings: read-out: TGI; summary of the method: as §2
[8] = system: A549; assay: Antitumor activity against human A549 cells xenografted in Balb/ca-nu mouse assessed as tumor growth inhibition at 5 mg/kg, iv dosed every 3 days for total of 7 dosing rounds measured on day 18 after treatment; assay type: functional; settings: read-out: TGI; summary of the method: as §2
[9] = system: A549; assay: Antitumor activity against human A549 cells xenografted in Balb/ca-nu mouse assessed as tumor growth inhibition at 5 mg/kg, iv dosed every 3 days for total of 7 dosing rounds measured on day 14 after treatment; assay type: functional; settings: read-out: TGI; summary of the method: as §2
[10] = system: A549; assay: Antitumor activity against human A549 cells xenografted in Balb/ca-nu mouse assessed as tumor growth inhibition at 5 mg/kg, iv dosed every 3 days for total of 7 dosing rounds measured on day 20 after treatment; assay type: functional; settings: read-out: TGI; summary of the method: as §2
[11] = system: A549; assay: Antitumor activity against human A549 cells xenografted in Balb/ca-nu mouse assessed as tumor growth inhibition at 5 mg/kg, iv dosed every 3 days for total of 7 dosing rounds measured on day 12 after treatment; assay type: functional; settings: read-out: TGI; summary of the method: as §2
[12] = system: A549; assay: Antitumor activity against human A549 cells xenografted in Balb/ca-nu mouse assessed as tumor growth inhibition at 10 mg/kg, iv dosed every 3 days for total of 7 dosing rounds measured on day 8 after treatment; assay type: functional, organism-based; set-up: dose 10 mg/kg; summary of the method: as §2

Structure (SMILES) | IC50 [1] [µM] | IC50 [2] [µM] | IC50 [3] [µM] | IC50 [4] [µM] | IC50 [5] [µM] | inhibition in vivo at 5 mg/kg [6] [%] | inhibition in vivo at 5 mg/kg [7] [%] | inhibition in vivo at 5 mg/kg [8] [%] | inhibition in vivo at 5 mg/kg [9] [%] | inhibition in vivo at 5 mg/kg [10] [%] | inhibition in vivo at 5 mg/kg [11] [%] | TGI [12]
O=C(/C=C/c1ccccc1)c1ccc(OCc2cn([C@H]3CC(=O)N4C[C@@H]5CCCN6CCC[C@@H]([C@H]56)[C@H]4C3)nn2)cc1O | 17.3 | > 100 | 16.8 | 12 | 17.3 | – | – | – | – | – | – | –
CC(=O)c1ccc(OCc2cn([C@H]3CC(=O)N4C[C@@H]5CCCN6CCC[C@@H]([C@H]56)[C@H]4C3)nn2)cc1O | > 50 | 61.8 | > 50 | > 50 | > 50 | – | – | – | – | – | – | –
CC(=O)O[C@H]1C(=O)[C@@]2(C)[C@H]([C@H](OC(=O)c3ccccc3)[C@]3(O)C[C@H](OC(=O)[C@H](O)[C@@H](NC(=O)c4ccccc4)c4ccccc4)C(C)=C1C3(C)C)[C@]1(OC(C)=O)CO[C@@H]1C[C@@H]2O [PACLITAXEL] | 0.38 | 20 | 2.82 | – | – | 85.4 | 58.3 | 88.9 | 79.5 | 89.1 | 70.4 | Active
COc1ccc(/C=C/C(=O)c2ccc(OCc3cn([C@H]4CC(=O)N5C[C@@H]6CCCN7CCC[C@@H]([C@H]67)[C@H]5C4)nn3)cc2O)cc1OC | > 50 | 13.3 | > 50 | – | – | – | – | – | – | – | – | –
O=C(/C=C/c1ccc(Cl)cc1)c1ccc(OCc2cn([C@H]3CC(=O)N4C[C@@H]5CCCN6CCC[C@@H]([C@H]56)[C@H]4C3)nn2)cc1 | 19.3 | 31.3 | 18.9 | 14.3 | 21.2 | – | – | – | – | – | – | –
O=C(/C=C/c1ccc(Br)cc1)c1ccc(OCc2cn([C@H]3CC(=O)N4C[C@@H]5CCCN6CCC[C@@H]([C@H]56)[C@H]4C3)nn2)cc1 | 17.1 | 30.9 | 24.5 | 22.7 | 22.7 | – | – | – | – | – | – | –
COc1ccc(/C=C/C(=O)c2ccc(OCc3cn([C@H]4CC(=O)N5C[C@@H]6CCCN7CCC[C@@H]([C@H]67)[C@H]5C4)nn3)cc2)cc1 | > 50 | 23.1 | > 50 | – | – | – | – | – | – | – | – | –
COc1cc(/C=C/C(=O)c2ccc(OCc3cn([C@H]4CC(=O)N5C[C@@H]6CCCN7CCC[C@@H]([C@H]67)[C@H]5C4)nn3)cc2O)cc(OC)c1OC | > 50 | 15.2 | > 50 | – | – | – | – | – | – | – | – | –
CC(C)(C)c1ccc(/C=C/C(=O)c2ccc(OCc3cn([C@H]4CC(=O)N5C[C@@H]6CCCN7CCC[C@@H]([C@H]67)[C@H]5C4)nn3)cc2O)cc1 | 36.3 | 20.4 | 36.5 | – | – | – | – | – | – | – | – | –
C#CCOc1ccc(C(=O)/C=C/c2ccccc2)cc1 | > 50 | 72.9 | > 50 | > 50 | – | – | – | – | – | – | – | –
O=C(/C=C/c1cccc(C(F)(F)F)c1)c1ccc(OCc2cn([C@H]3CC(=O)N4C[C@@H]5CCCN6CCC[C@@H]([C@H]56)[C@H]4C3)nn2)cc1O | 12.7 | 34.8 | 8.18 | 8.87 | 12.1 | – | – | – | – | – | – | –
O=C(/C=C/c1ccc(F)cc1)c1ccc(OCc2cn([C@H]3CC(=O)N4C[C@@H]5CCCN6CCC[C@@H]([C@H]56)[C@H]4C3)nn2)cc1 | 18.7 | 39.8 | 18.7 | 26.9 | 22.2 | – | – | – | – | – | – | –
C#CCOc1ccc(C(=O)/C=C/c2cccc(Cl)c2)c(O)c1 | > 50 | 79.5 | > 50 | > 50 | – | – | – | – | – | – | – | –
O=C(/C=C/c1cccc(Cl)c1)c1ccc(OCc2cn([C@H]3CC(=O)N4C[C@@H]5CCCN6CCC[C@@H]([C@H]56)[C@H]4C3)nn2)cc1 | 15.2 | 38.1 | 11.9 | 10.2 | 13.7 | – | – | – | – | – | – | –
O=C(/C=C/c1ccc(Cl)c(Cl)c1)c1ccc(OCc2cn([C@H]3CC(=O)N4C[C@@H]5CCCN6CCC[C@@H]([C@H]56)[C@H]4C3)nn2)cc1 | 11.4 | 19.4 | 8.72 | 13.3 | 11.9 | – | – | – | – | – | – | –
CC(=O)c1ccc(OCc2cn([C@H]3CC(=O)N4C[C@@H]5CCCN6CCC[C@@H]([C@H]56)[C@H]4C3)nn2)cc1 | > 50 | 42.9 | > 50 | > 50 | > 50 | – | – | – | – | – | – | –
O=C(/C=C/c1ccc(F)cc1)c1ccc(OCc2cn([C@H]3CC(=O)N4C[C@@H]5CCCN6CCC[C@@H]([C@H]56)[C@H]4C3)nn2)cc1O | 19.8 | 36.1 | 18.3 | 5.71 | 9.02 | – | – | – | – | – | – | –
O=c1[nH]cc(F)c(=O)[nH]1 [FLUOROURACIL] | 8.93 | 22.4 | 40.4 | 9.56 | 19.9 | – | – | – | – | – | – | –
O=C(/C=C/c1ccc(OC(F)F)cc1)c1ccc(OCc2cn([C@H]3CC(=O)N4C[C@@H]5CCCN6CCC[C@@H]([C@H]56)[C@H]4C3)nn2)cc1 | > 50 | 27.3 | > 50 | – | – | – | – | – | – | – | – | –
O=C(/C=C/c1ccc(Cl)cc1)c1ccc(OCc2cn([C@H]3CC(=O)N4C[C@@H]5CCCN6CCC[C@@H]([C@H]56)[C@H]4C3)nn2)cc1O | 10.7 | 75.2 | 15.6 | 12.7 | 14.7 | – | – | – | – | – | – | –
O=C(/C=C/c1ccccc1)c1ccc(OCc2cn([C@H]3CC(=O)N4C[C@@H]5CCCN6CCC[C@@H]([C@H]56)[C@H]4C3)nn2)cc1 | 25.4 | 19.4 | 32.2 | 17.2 | 20.7 | – | – | – | – | – | – | –
COc1ccc(/C=C/C(=O)c2ccc(OCc3cn([C@H]4CC(=O)N5C[C@@H]6CCCN7CCC[C@@H]([C@H]67)[C@H]5C4)nn3)cc2)cc1OC | > 50 | 41.1 | > 50 | – | – | – | – | – | – | – | – | –
O=C(/C=C/c1ccc([N+](=O)[O-])cc1)c1ccc(OCc2cn([C@H]3CC(=O)N4C[C@@H]5CCCN6CCC[C@@H]([C@H]56)[C@H]4C3)nn2)cc1 | 6.06 | 35.7 | 14.5 | 11.5 | 16.2 | – | – | – | – | – | – | –
O=C(/C=C/c1ccc(Cl)c(Cl)c1)c1ccc(OCc2cn([C@H]3CC(=O)N4C[C@@H]5CCCN6CCC[C@@H]([C@H]56)[C@H]4C3)nn2)cc1O | 6.63 | 48.3 | 8.08 | 7.03 | 12.4 | – | – | – | – | – | – | –
COc1ccc(/C=C/C(=O)c2ccc(OCc3cn([C@H]4CC(=O)N5C[C@@H]6CCCN7CCC[C@@H]([C@H]67)[C@H]5C4)nn3)cc2O)cc1 | > 50 | 29.6 | > 50 | > 50 | > 50 | – | – | – | – | – | – | –
C#CCOc1ccc(C(=O)/C=C/c2ccc(Cl)c(Cl)c2)c(O)c1 | > 50 | 94.7 | > 50 | > 50 | – | – | – | – | – | – | – | –
C#CCOc1ccc(C(=O)/C=C/c2ccc(Cl)c(Cl)c2)cc1 | > 50 | 61.8 | > 50 | > 50 | – | – | – | – | – | – | – | –
Cc1ccc(/C=C/C(=O)c2ccc(OCc3cn([C@H]4CC(=O)N5C[C@@H]6CCCN7CCC[C@@H]([C@H]67)[C@H]5C4)nn3)cc2O)cc1 | > 50 | 20.9 | > 50 | – | – | – | – | – | – | – | – | –
O=C(/C=C/c1ccccc1Cl)c1ccc(OCc2cn([C@H]3CC(=O)N4C[C@@H]5CCCN6CCC[C@@H]([C@H]56)[C@H]4C3)nn2)cc1 | 13.5 | 88 | 14.2 | 23.8 | 21.8 | – | – | – | – | – | – | –
Cc1ccc(/C=C/C(=O)c2ccc(OCc3cn([C@H]4CC(=O)N5C[C@@H]6CCCN7CCC[C@@H]([C@H]67)[C@H]5C4)nn3)cc2)cc1 | 19.9 | 14.8 | 32.4 | 26.8 | 35.6 | – | – | – | – | – | – | –
